The values that follow come from ChEMBL document CHEMBL4152213, “Synthesis and biological evaluation of 2,5-disubstituted furan derivatives as P-glycoprotein inhibitors for Doxorubicin resistance in MCF-7/ADR cell” (Eur J Med Chem, 2018).

As usually defined, the EC50 is the concentration at which the effect is half-maximal.

Assay type in all cases: cell-based
Data set [1] is described as follows: Inhibition of P-gp in human MCF7/ADR cells assessed as cell viability after 48 hrs by MTT assay. The conditions noted are these: NCI/ADR-RES. The gist of the method:
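MTT assay in MCF-7/ADR cells: cells incubated 48 h with or without compounds, then 5 mg/mL MTT added for 3–4 h at 37 °C, 5% CO2. Formazan dissolved in EtOH/DMSO (1:1), OD at 570 and 650 nm. Data are the mean of three independent determinations of triplicate samples.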

Data set [2] is filed under the species Homo sapiens. As to the kind of experiment: Inhibition of P-gp in human MCF7/ADR cells assessed as assessed as potentiation of doxorubicin-induced antiproliferative activity by measuring doxorubicin antiproliferative activity at 20 uM after 2 days by MTT assay. On the set-up: scale not given: the % may be the effect or the level left. In outline: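 MCF-7/ADR cells plated at 10,000/well, then treated the next day. Compounds at 20 μM plus Doxorubicin 5 μM for 2 days, washed twice, then Doxorubicin alone for 1 day. Read-out by MTT: 0.5 mg/mL, 1 h at 37 °C, DMSO, absorbance 570/630 nm. Growth inhibition given as % of untreated control. Eight wells per treatment; three independent determinations in triplicate.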
For orientation: Formazan colour is commonly taken as a measure of viable cells.

For data set [3], the species on record is Homo sapiens. As to the kind of experiment: Inhibition of P-gp in human MCF7/ADR cells assessed as increase in intracellular accumulation of doxorubicin at 20 uM after 2 days by fluorescence assay relative to doxorubicin alone. The gist of the method: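 MCF-7/ADR cells exposed to compounds at 20 μM for 2 days, with Doxorubicin 50 μM added on the second day. Cells trypsinized, washed twice in ice-cold PBS pH 7.4, kept on ice under 1 h, then cellular Doxorubicin fluorescence measured by flow cytometry. Doxorubicin-only cells set as 100% and untreated autofluorescence as 0%. Expressed as fold accumulation; three independent determinations in triplicate.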

The subject of data set [4] is NCI/ADR-RES. Nature of the data set: Cytotoxicity against human MCF7/ADR cells at 100 uM after 24 to 48 hrs by MTT assay relative to control. In outline:
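MCF-7/ADR cells (RPMI 1640, 10% FBS, 37 °C, 5% CO2) exposed to compounds alone at 100 μM without Doxorubicin for 24 and 48 h. Viability by MTT: 5 mg/mL MTT, 3–4 h at 37 °C, formazan dissolved in EtOH/DMSO 1:1, OD at 570 and 650 nm. Cytotoxicity taken relative to untreated control.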

In the case of `O=C(c1ccc(-c2ccc(Br)cc2)o1)N1CCc2ccccc2C1`, in data set [1], the EC50 was 7.82 µM.

For `O=C(c1ccc(-c2ccc(F)cc2F)o1)N1CCc2ccccc2C1`, in data set [1], the 50% effective concentration (EC50) amounted to 12.7 µM.

Turning to `COc1cc2c(cc1OC)CN(C(=O)c1ccc(-c3ccccc3Cl)o1)CC2`, the EC50 in data set [1] was 8.18 µM.

Regarding `COc1cc2c(cc1OC)CN(C(=O)c1ccc(-c3ccccc3F)o1)CC2`, the EC50 in data set [1] came to 10.9 µM.

Regarding `COc1cc2c(cc1OC)CN(C(=O)c1ccc(-c3cccc(Cl)c3)o1)CC2`, the EC50 in data set [1] was found to be 14.7 µM.

With `COc1cc2c(cc1OC)CN(C(=O)c1ccc(-c3cccc([N+](=O)[O-])c3)o1)CC2`, in data set [1], the EC50 is 16.3 µM.

Take `O=C(c1ccc(-c2c(F)cccc2F)o1)N1CCCc2ccccc21`: in data set [1], the EC50 came out at 19.6 µM.

Consider `O=C(c1ccc(-c2ccccc2F)o1)N1CCc2ccccc2C1`, for which the EC50 in data set [1] is 14.8 µM.

Consider `COc1ccc(CCN(C)CCCC(C#N)(c2ccc(OC)c(OC)c2)C(C)C)cc1OC` (configuration not stated) [VERAPAMIL], for which the EC50 in data set [1] turned out to be 20.5 µM. Moreover, the Activity in data set [2] was found to be 52.5%. Moreover, in data set [3], the fold change (FC) is 3.6.

As to `Cc1ccc(-c2ccc(C(=O)N3CCCc4ccccc43)o2)cc1`, the EC50 in data set [1] was found to be 9.14 µM.

In the case of `O=C(c1ccc(-c2ccccc2[N+](=O)[O-])o1)N1CCCc2ccccc21`, the EC50 in data set [1] came out at 19.3 µM.

Consider `COc1cc2c(cc1OC)CN(C(=O)c1ccc(-c3ccc(C)cc3)o1)CC2`, for which the EC50 in data set [1] came to 5.23 µM.

Consider `O=C(c1ccc(-c2ccccc2)o1)N1CCc2ccccc2C1`, for which the EC50 in data set [1] is 8.29 µM.

Turning to `COc1ccc(-c2ccc(C(=O)N3CCc4ccccc4C3)o2)cc1`, in data set [1], the EC50 was determined as 5.48 µM.

Take `O=C(c1ccc(-c2ccc(Cl)cc2)o1)N1CCCc2ccccc21`: in data set [1], the EC50 is 8.28 µM.

As to `COc1cc2c(cc1OC)CN(C(=O)c1ccc(-c3cccc(F)c3)o1)CC2`, the 50% effective concentration (EC50) in data set [1] is 17.8 µM.

Take `O=C(c1ccc(-c2ccc([N+](=O)[O-])cc2)o1)N1CCc2ccccc2C1`: the EC50 in data set [1] is 12.5 µM.

As to `O=C(c1ccc(-c2ccccc2[N+](=O)[O-])o1)N1CCc2ccccc2C1`, in data set [1], the 50% effective concentration (EC50) was 15.2 µM.

As for `COc1cc2c(cc1OC)CN(C(=O)c1ccc(-c3ccc(F)cc3)o1)CC2`, the concentration giving a half-maximal response (EC50) in data set [1] worked out at 8.48 µM.

For `COc1cc2c(cc1OC)CN(C(=O)c1ccc(-c3ccccc3)o1)CC2`, in data set [1], the EC50 turned out to be 6.72 µM.

On to `COc1cc2c(cc1OC)CN(C(=O)c1ccc(-c3ccc([N+](=O)[O-])cc3)o1)CC2`, for which, in data set [1], the EC50 was determined as 9.23 µM.

As for `COc1ccc(-c2ccc(C(=O)N3CCCc4ccccc43)o2)cc1`, the EC50 in data set [1] is 6.82 µM.

For `COc1cc2c(cc1OC)CN(C(=O)c1ccc(-c3ccccc3[N+](=O)[O-])o1)CC2`, in data set [1], the EC50 amounted to 13.9 µM.

Consider `O=C(c1ccc(-c2ccc(F)cc2)o1)N1CCc2ccccc2C1`, for which the EC50 in data set [1] was 10.4 µM.

`O=C(c1ccc(-c2ccc(F)cc2)o1)N1CCCc2ccccc21`: in data set [1], the half-maximal effective concentration (EC50) stood at 13.2 µM.

On to `O=C(c1ccc(-c2c(F)cccc2F)o1)N1CCc2ccccc2C1`, for which the EC50 in data set [1] worked out at 15.3 µM.

In the case of `COc1ccc(-c2ccc(C(=O)N3CCc4cc(OC)c(OC)cc4C3)o2)cc1`, in data set [1], the EC50 was determined as 0.89 µM. Besides, the results for the Activity in data set [2] and in data set [4] were 97.8% and below 15%, respectively. The fold change (FC) in data set [3] was determined as 9.2.

Regarding `COc1cc2c(cc1OC)CN(C(=O)c1ccc(-c3ccc(Cl)cc3)o1)CC2`, the half-maximal effective concentration (EC50) in data set [1] was 3.27 µM. The values for the Activity in data set [2] and in data set [4] were 89.6% and below 15%, respectively. For the same molecule, the fold change (FC) in data set [3] came out at 6.8.

Consider `O=C(c1ccc(-c2ccccc2)o1)N1CCCc2ccccc21`, for which the EC50 in data set [1] came to 10.9 µM.

Turning to `O=C(c1ccc(-c2cccc([N+](=O)[O-])c2)o1)N1CCc2ccccc2C1`, the EC50 in data set [1] turned out to be 20.4 µM.

As to `O=C(c1ccc(-c2ccc(Cl)cc2)o1)N1CCc2ccccc2C1`, the EC50 in data set [1] was found to be 6.73 µM.

Turning to `O=C(c1ccc(-c2cccc(Cl)c2)o1)N1CCc2ccccc2C1`, the EC50 in data set [1] amounted to 18.2 µM.

For `O=C(c1ccc(-c2cccc(F)c2)o1)N1CCc2ccccc2C1`, in data set [1], the EC50 was determined as 20.5 µM.

As for `O=C(c1ccc(-c2ccccc2Cl)o1)N1CCCc2ccccc21`, in data set [1], the EC50 stood at 13.7 µM.

Consider `O=C(c1ccc(-c2ccccc2Cl)o1)N1CCc2ccccc2C1`, for which the EC50 in data set [1] is 10.2 µM.

For `Cc1ccc(-c2ccc(C(=O)N3CCc4ccccc4C3)o2)cc1`, the EC50 in data set [1] was 8.12 µM.

For the molecule `O=C(c1ccc(-c2ccc(Br)cc2)o1)N1CCCc2ccccc21`, the EC50 in data set [1] is 9.21 µM.

For the molecule `COc1cc2c(cc1OC)CN(C(=O)c1ccc(-c3c(F)cccc3F)o1)CC2`, the EC50 in data set [1] stood at 13 µM.

For `O=C(c1ccc(-c2cccc(F)c2)o1)N1CCCc2ccccc21`, the EC50 in data set [1] was 27.4 µM.

For the molecule `O=C(c1ccc(-c2ccc(F)cc2F)o1)N1CCCc2ccccc21`, the EC50 in data set [1] came to 17.3 µM.

For the molecule `COc1cc2c(cc1OC)CN(C(=O)c1ccc(-c3ccc(F)cc3F)o1)CC2`, the EC50 in data set [1] was 10.4 µM.

For `COc1cc2c(cc1OC)CN(C(=O)c1ccc(-c3ccc(Br)cc3)o1)CC2`, in data set [1], the EC50 worked out at 4.34 µM. The Activity in data set [2] is 79.8%; in data set [4] it was below 15%. In data set [3], the fold change (FC) turned out to be 5.

For `O=C(c1ccc(-c2cccc(Cl)c2)o1)N1CCCc2ccccc21`, in data set [1], the EC50 worked out at 17.4 µM.

`O=C(c1ccc(-c2ccccc2F)o1)N1CCCc2ccccc21`: the EC50 in data set [1] is 17.9 µM.

Turning to `O=C(c1ccc(-c2ccc([N+](=O)[O-])cc2)o1)N1CCCc2ccccc21`, the EC50 in data set [1] is 15.5 µM.

For `O=C(c1ccc(-c2cccc([N+](=O)[O-])c2)o1)N1CCCc2ccccc21`, the EC50 in data set [1] is 29.1 µM.
